Only some compounds are listed: those with a hit (about 5.7% of all), similar ones and a draw of the others.
Calb FLC: affects C. albicans growth with fluconazole; C. albicans CaCi-2 (fluconazole-resistant clinical isolate) + fluconazole, Alamar Blue growth, 48 h; growth inhibition, % (concentration not given with the values); hit rate 0.57% among 300,000; AID 1979;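 active = growth inhibition above about 58% in most replicates, limit read from the data, passing the limit was not always enough; inconclusive = exactly half the replicates above a set limit; inactive = most replicates below a set limit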;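 also: all wells also contain fluconazole at 8 µg/ml as a sub-toxic cotreatment; 0% = median of DMSO wells and 100% = median of geldanamycin control wells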
T cruzi repl: blocks replication of Trypanosoma cruzi. hit rate 1.4% among 300,000. inhibition, % (concentration not given with the values). T. cruzi beta-gal in NIH3T3, luminescence, 90 h;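 active = mean inhibition across valid replicates above about 55%, limit read from the data; inconclusive = mean below that limit but half or more replicates reach it; inactive = mean below it, under half of replicates reach it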;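 also: signal also drops with host cell toxicity which is not excluded here; 0% = plate median of DMSO wells and 100% = zero luminescence signal; higher percent means less beta-gal luminescence so fewer parasites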
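Assay system: NIH/3T3 host cells with β-galactosidase reporter T. cruzi; input: 5,000 host fibroblasts per well; compound: single 50 nL compound addition per well in DMSO; timing: ≥90 h infection period, 3 h prior cell attachment; measured by: GalScreen β-gal luminescence, detergent lysis, 60 min; evaluation: percent inhibition of parasite-derived β-gal signal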
SKKanGAS inh: SKKanGAS growth inhibition | inhibition, % at 7.5 µM | hit rate 1.3% among 300,000 | S. pyogenes SKKanGAS, kanamycin growth, BacTiter-Glo, 6 h;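 active = mean replicate score, as percent of positive control median, at least 50; inconclusive = mean below 50 but one replicate at or above 50; inactive = mean and every replicate below 50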;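 also: strain carries kanamycin resistance gene driven by streptokinase promoter and grows in 40 µg/ml kanamycin; loss of luminescence reflects streptokinase promoter inhibition or plain growth inhibition; 0% = median of DMSO wells and 100% = positive control at its reference dose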
Beta cell apopt: beta cell apoptosis inhibition; INS-1E cytokine-induced death, ATP luminescence, 48 h; percent of positive-control rescue, neutral wells zero; hit rate 0.8% among 300,000; protection from apoptosis, % (test concentration not listed);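 active = Every replicate reaches about 75%, or at least half do and their mean reaches it too, limit read from the data; inconclusive = At least half of replicates reach the limit but their mean does not; inactive = Under half of replicates reach the limit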;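 also: 0% = cytokine-treated negative control wells and 100% = positive control rescue; higher means more ATP so stronger rescue from cytokine killing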
CSC inhib: blocks cancer stem cells | cancer stem cell-like cells viability, luminescence | AID 2717 | hit rate 1.1% among 300,000 | inhibition, % at 7.5 µM; in the data active = inhibition above about 75%; inconclusive = no clear call, values can overlap the other calls; tested in HMLE shEcad cells
Mdm2 MdmX PPI: inhibitors of human Mdm2/MdmX interaction | O15151+Q00987 | SaOS-2 split-luciferase Mdm2/MdmX complementation, luminescence | inhibition, % at 8 µM | hit rate 3% among 330,000 | AID 485346;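 active = inhibition of at least 50% at 8 µM in the primary screen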
Target sequence (O15151 whole entry, looked up): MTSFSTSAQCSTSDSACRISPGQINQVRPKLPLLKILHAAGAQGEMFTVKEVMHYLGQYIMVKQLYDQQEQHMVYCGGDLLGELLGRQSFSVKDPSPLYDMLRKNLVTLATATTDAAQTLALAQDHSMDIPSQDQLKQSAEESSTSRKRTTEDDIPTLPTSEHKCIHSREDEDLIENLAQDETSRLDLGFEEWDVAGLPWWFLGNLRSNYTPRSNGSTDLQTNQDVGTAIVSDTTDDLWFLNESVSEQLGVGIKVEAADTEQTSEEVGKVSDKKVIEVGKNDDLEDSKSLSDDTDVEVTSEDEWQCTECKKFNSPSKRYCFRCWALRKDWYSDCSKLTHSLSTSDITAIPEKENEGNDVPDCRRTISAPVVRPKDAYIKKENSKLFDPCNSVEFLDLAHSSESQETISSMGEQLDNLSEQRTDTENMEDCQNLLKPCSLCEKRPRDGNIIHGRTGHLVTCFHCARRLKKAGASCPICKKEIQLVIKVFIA
Target sequence (Q00987 whole entry, looked up): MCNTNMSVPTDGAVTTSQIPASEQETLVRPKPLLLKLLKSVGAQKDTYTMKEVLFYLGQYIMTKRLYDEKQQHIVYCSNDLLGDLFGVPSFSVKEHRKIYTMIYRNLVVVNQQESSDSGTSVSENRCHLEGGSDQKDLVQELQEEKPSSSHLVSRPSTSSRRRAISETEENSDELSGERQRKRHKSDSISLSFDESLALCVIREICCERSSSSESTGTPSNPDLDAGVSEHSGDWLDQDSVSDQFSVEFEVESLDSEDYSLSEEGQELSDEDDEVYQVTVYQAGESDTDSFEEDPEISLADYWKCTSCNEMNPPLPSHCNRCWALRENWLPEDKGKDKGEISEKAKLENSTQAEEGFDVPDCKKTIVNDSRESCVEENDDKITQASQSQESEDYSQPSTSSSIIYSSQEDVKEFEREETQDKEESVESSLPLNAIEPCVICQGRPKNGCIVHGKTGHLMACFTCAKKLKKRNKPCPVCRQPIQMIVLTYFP
Starred values were filed as active, the others as inactive; ? = inconclusive; nt = not tested or not shown.

SMILES | Calb FLC | T cruzi repl | SKKanGAS inh | Beta cell apopt | CSC inhib | Mdm2 MdmX PPI
CCCCCCN1N=C(C)C(C(=O)c2ccc(Cl)cc2)C1=O (stereo unspecified) | -12 | -7 | 50* | 3 | 36 | -5
O=C(O)c1ccc(NC(=O)c2ccccc2NC(=O)c2cccc(Br)c2)cc1 | 4 | 17 | 5 | -3 | 0 | 15
c1ccc(C(c2nnnn2C2CCCC2)N2CCN(c3nc4ccccc4s3)CC2)cc1 (stereo unspecified) | -4 | 71* | 16 | -5 | -10 | 18
CC(NC(=O)COC(=O)/C=C/c1ccc2c(c1)OCO2)c1ccccc1 (stereo unspecified) | nt | nt | nt | 0 | 1 | 20
N=c1c2c(ncn1CCCO)Oc1cc(O)ccc1C2c1ccccc1 (stereo unspecified) | 0 | -25 | 9 | 1 | -18 | 7
O=C(Nc1cccc(F)c1)N1CC=C(c2ccc(Cl)cc2)CC1 | 3 | 55* | 13 | nt | 20 | -35
Cc1nc2ccc(CN(C)c3ccc(C(=O)N[C@@H](CCC(=O)O)C(=O)O)s3)cc2c(=O)[nH]1 | nt | 48 | -1 | -2 | 75* | nt
CCOc1ccc(S(=O)(=O)N2CCC(C(=O)NC3CCCC3)CC2)cc1 | -5 | -4 | -1 | -2 | -6 | 27
C/C(Cn1nnc([N+](=O)[O-])n1)=N\NC(=O)c1ccccc1Cl | 9 | 56* | 1 | 80* | 17 | 20
Cc1ccc2nc(N/C(N)=N/S(=O)(=O)c3ccc([N+](=O)[O-])cc3)nc(C)c2c1 | -3 | 58* | 3 | 5 | -11 | 23
CCC1(c2ccccc2)NC(=O)N(CC(=O)NC2CCCCCC2)C1=O (stereo unspecified) | nt | nt | nt | -2 | -13 | 1
CCOc1ncccc1C(=O)Nc1cc(S(=O)(=O)N2CCOCC2)ccc1OCC(F)(F)F | nt | nt | nt | -11 | -6 | 24
CCN1CCN(c2oc(COc3ccc(-c4ccccc4)cc3)nc2C#N)CC1 | -7 | 61* | -11 | 1 | 38 | 26
Cc1ccc(NC2=CC(=O)C(=O)c3ccccc32)cc1 | 101* | -7 | 24 | 100* | -8 | -7
CCN1CCN(c2nc(-c3ccncc3)nc3ccccc23)CC1 | -8 | 69* | 10 | 17 | -12 | -1
Cc1cc(NC(=O)c2cccc(Oc3ccccc3)c2)n[nH]1 | 96* | -5 | 31 | -4 | 7 | -103
Cc1nn(Cc2c(F)cccc2Cl)c(C)c1NC(=O)C1CC1 | 38 | -12 | -10 | 0 | 13 | -5
O=C(Cn1c(=O)oc2ccccc21)Nc1ccc(Br)cc1 | -22 | -20 | -2 | 0 | -10 | 20
Cn1nc([N+](=O)[O-])c(C(C#N)c2ccccn2)c(Cl)c1=O (stereo unspecified) | nt | 64* | nt | -40 | 88* | 23
COC(=O)c1c(-c2ccc(N(C)C)cc2)sc2ccc(OC)cc12 | nt | nt | nt | 7 | 106* | -176
CCc1ccc(NC(=O)C2C3CCC(O3)C2C(=O)O)cc1 (stereo unspecified) | 0 | -26 | 5 | 0 | 13 | 0
Cc1ccccc1N1CCN(C(=O)c2ccc(Oc3ccc(C(F)(F)F)cn3)cc2)CC1 | -4 | 58* | 6 | 4 | 87* | 14
Cc1ccc(Nc2nc(N3CCOCC3)nc(N3CCOCC3)n2)cc1 | -2 | 29 | -9 | -9 | 20 | 42
Cc1ccc2sc(NNC(=O)c3cc(-c4cccs4)nc4ccccc34)nc2c1C | -7 | 43 | 90* | nt | 38 | nt
CC(C)Oc1ccc(CNCCC2(C(C)C)CCOC(C)(C)C2)cc1 (stereo unspecified) | -18 | 68* | 3 | 1 | 10 | 18
SMILES | Calb FLC | T cruzi repl | SKKanGAS inh | Beta cell apopt | CSC inhib | Mdm2 MdmX PPI
Cc1ccc(C)c(-c2nnc(NC(=O)CCS(=O)(=O)c3ccccc3)o2)c1 | -8 | -17 | 51* | -3 | 39 | 38
CCOc1ccc(NC(=O)/C(C=Nc2ccccc2)=C(\C)O)cc1 | -1 | -8 | 21 | 3 | 18 | 9
Cc1ccc(S(=O)(=O)N2C[C@@H]3[C@H]4CC[C@H](C4)[C@@H]3[C@@H](C)[C@@H]2c2cn(Cc3ccccc3)c3ccc(F)cc23)cc1 | nt | nt | nt | nt | nt | 32
C=CCNC(=O)N1CCCC(N2CCN(c3ccccc3OC)CC2)C1 (stereo unspecified) | -1 | 1 | -8 | -4 | -4 | 19
COc1cc(CNC(=O)c2cnc(C)cn2)cc(OC)c1 | -5 | -5 | -1 | nt | -8 | 4
Nc1c(C(=O)Nc2ccc(S(=O)(=O)N3CCCC3)cc2)sc2nc3cc4c(cc3cc12)CCC4 | 6 | 35 | 7 | 100* | 6 | nt
O=C(CSc1n[nH]c(-c2cccnc2)n1)Nc1cccc(Cl)c1 | 0 | 6 | -8 | 2 | -2 | 12
O=c1cc(-c2ccc([N+](=O)[O-])cc2)nc2cc(-c3ccc(F)cc3)[nH]n12 | 1 | -9 | 68* | 4 | -8 | -20
O=[N+]([O-])c1cccc(-c2cnc3ccccc3n2)c1 | -4 | -2 | 0 | -1 | 1 | -28
N#Cc1c(N)nc(SCC(=O)C23CC4CC(CC(C4)C2)C3)c(C#N)c1-c1ccc(Cl)cc1 | -5 | 6 | 0 | 7 | 5 | 28
CC(c1ccc(Cl)cc1)n1c(-c2ccc3ccccc3n2)n[nH]c1=S (stereo unspecified) | 79* | 13 | -6 | -1 | -2 | -12
Cc1ccc(SCC(=O)Nc2cc([N+](=O)[O-])ccc2O)cc1 | 87* | -8 | 18 | 4 | -9 | 2
O=C(Nc1nnc(-c2ccccc2)o1)c1nc2ccccc2s1 | 23 | -13 | 92* | nt | 35 | 1
COc1ccc(N2CCN(C(=O)C3CCN(S(=O)(=O)c4ccc5c(c4)oc(=O)n5C)CC3)CC2)cc1 | 6 | -1 | 2 | 3 | 3 | -1
CCOC(=O)CCC(=O)Nc1ncnc2c1C(c1ccccc1)c1c(ccc3ccccc13)O2 (stereo unspecified) | nt | nt | nt | -2 | nt | 31
Oc1ccccc1/C=N/NC(=S)NC1CC2CC1C1C=CCC21 (stereo unspecified) | 2 | -19 | 93* | 28 | 100* | 36
COc1cccc(C(=O)NC2CCN(C(=O)N3c4ccccc4Sc4ccccc43)CC2)c1 | 17 | 70* | 42 | 12 | 36 | 45
COc1ccccc1NC(=O)/C=C1\NC(=O)CS1 | -12 | 1 | -7 | -3 | -4 | 9
COc1ccc(CN2CCN(Cc3csc(C(C)=O)c3)CC2CCO)c(C)c1C (stereo unspecified) | -3 | 55* | -1 | 2 | 32 | 10
COc1ccc(CN(C)C(=O)c2ccc3c(=O)n4c(nc3c2)CCC4)c(OC)c1 | -4 | -3 | -2 | 2 | -2 | 22
Cc1cccc(C)c1OCC(O)Cn1c2ccccc2c2ccccc21 (stereo unspecified) | 8 | 15 | 88* | 5 | 46 | 41
CCN(C[C@H]1N[C@@](Cc2ccccc2)(C(=O)OC)[C@H]2C(=O)N(C)C(=O)[C@@H]12)C(=O)Nc1ccc(C(F)(F)F)cc1 | nt | nt | nt | -7 | -17 | 13

Bioassay records (PubChem)
